# What was measured:
# [1] = test system: albumin; details: after s.c. administration and absorption into the circulation; cited from earlier work
# [2] = Pharmacokinetics; type: in vivo, human; details: single s.c. dose 5.6 U/kg; p < 0.001
# [3] = test system: individuals with type 2 diabetes; assay: Safety assessments; type: in vivo, human; details: all injection regions; N (%) of 25
# In short: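 Over three treatment periods, 25 participants with type 2 diabetes each received one 5.6 U/kg s.c. dose per region (thigh, abdomen, upper arm), stayed in-house to 60 h, and underwent a 36–60 h glucose clamp at 7.5 mmol/L. Monitoring covered adverse events, labs, vital signs and examination. Hypoglycaemia levels: 1, plasma glucose <3.9 and ≥3.0 mmol/L; 2, <3.0 mmol/L; 3, severe cognitive impairment needing assistance.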
substance,measurement,setting,value
insulin icodec,Binding to albumin,[1],binds strongly to albumin
same,Cmax after single dose higher for upper arm versus thigh,[2],24%
same,Participants reporting adverse events,[3],12 (48%) participants
